Tests used:
[1] = target: Genome polyprotein (dengue virus type 2) (UniProt P12823); assay: Inhibition of Dengue virus serotype 2 NS2B-NS3 protease at 50 uM by homogeneous fluorimetric assay
Genome polyprotein = Genome polyprotein (dengue virus type 2, UniProt P12823); assay: Inhibition of Dengue virus serotype 2 NS2B-NS3 protease by homogeneous fluorimetric assay
[2] = target: Genome polyprotein (West Nile virus) (UniProt P06935); assay: Inhibition of West Nile virus […] NS2B-NS3 protease at 50 uM by homogeneous fluorimetric assay
Outline: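 WNV NS2B-NS3 protease percent inhibition, homogeneous fluorimetric assay: enzyme 150 nM, inhibitor 50 μM, substrate 50 μM (Km = 212 μM); triplicate, SD below 10%.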

[3] = target: Prothrombin (Homo sapiens) (UniProt P00734); assay: Inhibition of thrombin (unknown origin) at 25 uM by homogeneous fluorimetric assay
[4] = target: Genome polyprotein (dengue virus type 2) (UniProt P12823); assay: Competitive inhibition of Dengue virus serotype 2 NS2B-NS3 protease by aprotinin competition fluorescence assay
Outline: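 Active-site binding checked by aprotinin competition: fluorescence decrease followed with increasing inhibitor concentration, then aprotinin added to test recovery of fluorescence.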

Chain of Genome polyprotein (West Nile virus) (P06935 whole entry): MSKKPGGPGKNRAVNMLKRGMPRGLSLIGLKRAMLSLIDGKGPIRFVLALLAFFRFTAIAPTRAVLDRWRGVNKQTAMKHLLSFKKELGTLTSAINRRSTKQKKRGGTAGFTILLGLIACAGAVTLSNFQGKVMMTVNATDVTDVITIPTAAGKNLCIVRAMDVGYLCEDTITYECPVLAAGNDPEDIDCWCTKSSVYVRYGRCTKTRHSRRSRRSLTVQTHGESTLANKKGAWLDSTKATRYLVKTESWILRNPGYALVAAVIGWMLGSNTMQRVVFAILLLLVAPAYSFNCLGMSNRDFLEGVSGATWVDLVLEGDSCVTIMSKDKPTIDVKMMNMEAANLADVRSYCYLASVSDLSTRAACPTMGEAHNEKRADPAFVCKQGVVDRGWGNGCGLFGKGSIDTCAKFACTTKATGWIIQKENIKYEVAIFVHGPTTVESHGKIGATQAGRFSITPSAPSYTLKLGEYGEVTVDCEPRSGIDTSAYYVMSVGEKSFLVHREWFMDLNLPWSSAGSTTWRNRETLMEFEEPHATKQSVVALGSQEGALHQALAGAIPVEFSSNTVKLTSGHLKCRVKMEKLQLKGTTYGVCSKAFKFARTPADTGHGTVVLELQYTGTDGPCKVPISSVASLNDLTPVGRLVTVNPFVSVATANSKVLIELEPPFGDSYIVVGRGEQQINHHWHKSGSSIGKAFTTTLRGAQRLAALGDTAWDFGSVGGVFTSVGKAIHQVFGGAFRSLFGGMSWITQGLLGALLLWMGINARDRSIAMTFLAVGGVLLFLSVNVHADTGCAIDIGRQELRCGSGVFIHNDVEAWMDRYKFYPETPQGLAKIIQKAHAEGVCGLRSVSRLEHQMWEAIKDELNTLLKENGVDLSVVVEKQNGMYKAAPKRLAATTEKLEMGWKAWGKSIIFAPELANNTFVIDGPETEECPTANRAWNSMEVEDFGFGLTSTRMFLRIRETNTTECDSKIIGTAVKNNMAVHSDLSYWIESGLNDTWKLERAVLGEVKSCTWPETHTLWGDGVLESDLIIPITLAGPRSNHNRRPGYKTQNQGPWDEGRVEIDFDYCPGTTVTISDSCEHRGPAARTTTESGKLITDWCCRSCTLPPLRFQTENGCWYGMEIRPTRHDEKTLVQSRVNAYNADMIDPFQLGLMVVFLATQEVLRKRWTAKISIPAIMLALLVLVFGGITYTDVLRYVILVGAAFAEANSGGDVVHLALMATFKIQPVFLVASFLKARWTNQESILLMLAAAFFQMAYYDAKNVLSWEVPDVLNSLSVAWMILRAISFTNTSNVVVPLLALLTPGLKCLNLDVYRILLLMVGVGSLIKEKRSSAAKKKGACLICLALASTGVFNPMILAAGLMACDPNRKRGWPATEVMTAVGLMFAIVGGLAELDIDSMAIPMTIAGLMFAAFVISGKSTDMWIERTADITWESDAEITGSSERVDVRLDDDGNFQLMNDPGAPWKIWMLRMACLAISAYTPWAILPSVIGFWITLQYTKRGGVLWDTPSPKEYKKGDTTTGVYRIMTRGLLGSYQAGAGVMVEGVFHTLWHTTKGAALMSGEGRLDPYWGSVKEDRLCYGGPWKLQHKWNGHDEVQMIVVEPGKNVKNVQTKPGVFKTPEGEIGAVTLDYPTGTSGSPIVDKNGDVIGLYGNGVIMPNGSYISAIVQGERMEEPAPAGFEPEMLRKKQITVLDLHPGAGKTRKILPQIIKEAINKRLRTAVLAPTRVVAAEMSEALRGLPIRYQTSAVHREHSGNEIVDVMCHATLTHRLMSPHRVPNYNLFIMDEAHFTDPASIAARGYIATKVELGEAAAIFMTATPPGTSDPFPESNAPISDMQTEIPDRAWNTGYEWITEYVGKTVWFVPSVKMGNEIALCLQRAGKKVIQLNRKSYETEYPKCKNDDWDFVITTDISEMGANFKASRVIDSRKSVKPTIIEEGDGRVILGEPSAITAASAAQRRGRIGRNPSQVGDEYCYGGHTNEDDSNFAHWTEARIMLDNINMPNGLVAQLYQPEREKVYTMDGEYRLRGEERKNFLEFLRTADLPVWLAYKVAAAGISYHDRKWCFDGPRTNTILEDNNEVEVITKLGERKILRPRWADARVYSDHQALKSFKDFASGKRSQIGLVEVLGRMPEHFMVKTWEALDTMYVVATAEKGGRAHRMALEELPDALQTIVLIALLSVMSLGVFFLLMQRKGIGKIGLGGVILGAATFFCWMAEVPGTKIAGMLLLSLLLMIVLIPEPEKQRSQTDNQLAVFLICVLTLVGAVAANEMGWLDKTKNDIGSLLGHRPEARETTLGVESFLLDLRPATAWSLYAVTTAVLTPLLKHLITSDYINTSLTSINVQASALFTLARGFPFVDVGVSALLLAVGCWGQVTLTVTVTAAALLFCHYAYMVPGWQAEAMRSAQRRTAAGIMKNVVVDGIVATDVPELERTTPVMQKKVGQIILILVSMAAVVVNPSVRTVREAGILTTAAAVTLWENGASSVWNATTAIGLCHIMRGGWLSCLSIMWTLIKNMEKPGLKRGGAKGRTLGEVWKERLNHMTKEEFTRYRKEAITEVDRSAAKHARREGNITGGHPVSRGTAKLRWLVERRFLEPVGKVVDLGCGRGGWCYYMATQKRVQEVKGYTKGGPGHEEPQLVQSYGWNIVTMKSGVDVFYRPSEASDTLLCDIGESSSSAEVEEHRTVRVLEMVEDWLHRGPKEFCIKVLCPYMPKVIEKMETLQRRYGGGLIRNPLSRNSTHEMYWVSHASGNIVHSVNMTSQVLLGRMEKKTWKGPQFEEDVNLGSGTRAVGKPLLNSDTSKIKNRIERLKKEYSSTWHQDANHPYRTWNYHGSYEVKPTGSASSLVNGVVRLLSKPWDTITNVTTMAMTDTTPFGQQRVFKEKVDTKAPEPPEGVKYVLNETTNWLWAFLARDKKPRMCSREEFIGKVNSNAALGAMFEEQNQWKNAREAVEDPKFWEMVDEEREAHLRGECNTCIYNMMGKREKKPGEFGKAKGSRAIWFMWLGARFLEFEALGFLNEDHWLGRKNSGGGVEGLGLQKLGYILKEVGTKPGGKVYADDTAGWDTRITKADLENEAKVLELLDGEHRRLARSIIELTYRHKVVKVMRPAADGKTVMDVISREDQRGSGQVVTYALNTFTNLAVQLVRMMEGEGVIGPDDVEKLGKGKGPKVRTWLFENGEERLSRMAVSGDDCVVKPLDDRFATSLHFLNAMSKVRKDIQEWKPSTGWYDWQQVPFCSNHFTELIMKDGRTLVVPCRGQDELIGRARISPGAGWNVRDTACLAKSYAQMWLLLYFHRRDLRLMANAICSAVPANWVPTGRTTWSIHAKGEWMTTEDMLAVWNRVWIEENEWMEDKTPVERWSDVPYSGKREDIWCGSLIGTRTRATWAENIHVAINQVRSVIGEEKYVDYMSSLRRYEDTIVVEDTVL

- inhibition [1]: 99.6%
- IC50 (Genome polyprotein): 600 nM
- inhibition [2]: 98.4%
- inhibition [3]: 9.2%
- inhibition [4]: Dose-dependent effect
Structure (SMILES): N=C(N)NCCC[C@H](NC(=O)c1ccc(/C=C2\SC(=O)N(C3CCCC3)C2=O)cc1)C(=O)N[C@@H](CCCCN)C(=O)N[C@H](C(N)=O)c1ccccc1

Reference: ChEMBL document CHEMBL3352023, “C-terminal residue optimization and fragment merging: discovery of a potent Peptide-hybrid inhibitor of dengue protease” (ACS Med Chem Lett, 2014)
